Results on four compounds are retold here after publication PMC11789357 (Journal of Translational Medicine, 2025).

For series [1], the target named is EPOR extracellular domain-IgFc construct (UniProt P19235). Briefly: SPR.
In series [2] the test system is UT-7 cells. In words: CellTiter-Glo cell proliferation / survival assay. Type of series: cell-based, human. The settings on record: medium without EPO; matched doses 1000 ng/mL (20 nM) vs 4 U/mL, 200 ng/mL (4 nM) vs 0.8 U/mL. In general terms: Cellular ATP, detected with luciferase, serves as a proxy for viable cell number.
Another series deals with BaF3-hEPOR cells. Briefly: Western blot of EPOR downstream signaling. The conditions noted are these: 10 min treatment, monitored 4 days. Type of series: cell-based, murine. Put shortly: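 They were exposed 10 min, pelleted, and resuspended in EPO-free medium. Lysates were taken at 0 min, 30 min, 1 h, 4 h and 1–4 days. Western blots on 4–20% gels were probed for p-ERK1/2 and p-STAT5.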

The subject of series [3] is UT-7 cells. The conditions noted are these: ref [21], [23]; cited from earlier work.
The nature of series [4]: Single-dose PK study in healthy BALB/c mice. Type of series: in vivo, mouse. The conditions noted are these: SC 0.08 mg/kg single dose. Put shortly:
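Female BALB/c mice received a single sc injection of test compound or peptide dimer. Blood was sampled at several times over 14 days, and serum drug level was measured by MSD immunoassay. Mean concentration–time curves gave Tmax, Cmax, t1/2, AUC0-t, AUC0-∞ and MRT.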

UniProt P19235, sequence (P19235 25-250): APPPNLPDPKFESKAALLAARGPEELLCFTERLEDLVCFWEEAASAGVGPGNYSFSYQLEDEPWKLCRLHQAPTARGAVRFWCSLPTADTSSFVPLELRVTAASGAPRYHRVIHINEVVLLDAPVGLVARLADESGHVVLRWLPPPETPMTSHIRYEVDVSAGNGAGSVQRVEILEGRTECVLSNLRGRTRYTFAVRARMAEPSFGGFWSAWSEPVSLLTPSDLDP

As usually defined, the Kd is the constant that tells how readily two partners part at equilibrium. With Pegmolesatide (peptide), the Kd in series [1] amounted to 0.28 nM. Regarding “rHuEPO (ESPO 3000): recombinant human erythropoietin product ESPO 3000, Kyowa Kirin”, the “UT-7 cell proliferation under continuous treatment” value with UT-7 cells [2] is “maintained cell proliferation over 7 consecutive days of treatment”. Besides, the “Phosphorylation levels of ERK1/2 MAPK and STAT5 after withdrawal” value in the series on BaF3-hEPOR cells is reported as “showed a decline”.

With “rHuEPO: recombinant human erythropoietin, as cited from literature”, in the series on UT-7 cells [3], the “Rate of internalization of the rHuEPO-receptor complex” value was 3.6 per hour and the “Time to lysosomal degradation post-internalization” value was 15 to 20 min. In the case of `CC(=O)NCC(=O)NCC(=O)N[C@H](C(=O)N[C@@H](Cc1ccc(O)cc1)C(=O)N[C@@H](CO)C(=O)N[C@H]1CSSC[C@@H](C(=O)N[C@@H](CCCNC(=N)N)C(=O)N2CCC[C@H]2C(=O)N[C@@H](CCC(N)=O)C(=O)N[C@@H](CCCNC(=N)N)C(=O)NCC(=O)NCCC(=O)N[C@@H](CCCCNC(=O)CN(CC(=O)NCCCC[C@H](NC(=O)CCNC(=O)CNC(=O)[C@H](CCCNC(=N)N)NC(=O)[C@H](CCC(N)=O)NC(=O)[C@@H]2CCCN2C(=O)[C@H](CCCNC(=N)N)NC(=O)[C@@H]2CSSC[C@H](NC(=O)[C@H](CO)NC(=O)[C@H](Cc3ccc(O)cc3)NC(=O)[C@@H](NC(=O)CNC(=O)CNC(C)=O)[C@@H](C)O)C(=O)N[C@@H](Cc3c[nH]cn3)C(=O)N[C@@H](Cc3ccccc3)C(=O)NCC(=O)N[C@@H](C)C(=O)N[C@@H](CC(C)C)C(=O)N[C@@H]([C@@H](C)O)C(=O)N[C@@H](Cc3c[nH]c4ccccc34)C(=O)N[C@@H](C(C)C)C(=O)N2)C(N)=O)C(=O)CCN)C(N)=O)NC(=O)[C@H](C(C)C)NC(=O)[C@H](Cc2c[nH]c3ccccc23)NC(=O)[C@H]([C@@H](C)O)NC(=O)[C@H](CC(C)C)NC(=O)[C@H](C)NC(=O)CNC(=O)[C@H](Cc2ccccc2)NC(=O)[C@H](Cc2c[nH]cn2)NC1=O)[C@@H](C)O` [Peptide dimer], the “Phosphorylation levels of ERK1/2 MAPK and STAT5 after withdrawal” value in the series on BaF3-hEPOR cells is on record as “showed a decline”. The “Serum concentration” value in series [4] is “mostly below detection limits”.
